Measurements as given in ChEMBL document CHEMBL1649451, “In vivo selection of reduced susceptibility to carbapenems in Acinetobacter baumannii related to ISAba1-mediated overexpression of the natural bla(OXA-66) oxacillinase gene” (2009).
≈ marks a conversion by molar mass, not a printed value.

How the values were obtained:
Assay type in all cases: functional
Acinetobacter baumannii [1] = assay: Antimicrobial activity against carbapenem-susceptible Acinetobacter baumannii isolate A1 by Etest method
Procedure, shortened: (§1)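 Etest strips on Mueller-Hinton agar, incubated at 37°C; MIC read from strip for clinical A. baumannii isolates A1 and A2 (clonally related, genotyped by ApaI PFGE).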

Acinetobacter baumannii [2] = assay: Antimicrobial activity against bla OXA-66 gene-deficient Acinetobacter baumannii isolate A2 by Etest method; procedure, shortened: as §1
Acinetobacter baumannii [3] = assay: Antimicrobial activity against carbapenem-resistant Acinetobacter baumannii isolate A2 by Etest method; procedure, shortened: as §1

| Structure (SMILES) | MIC (Acinetobacter baumannii [1]) [µg/mL] | MIC (Acinetobacter baumannii [2]) [µg/mL] | MIC (Acinetobacter baumannii [3]) [µg/mL] |
| --- | --- | --- | --- |
| C[C@@H](O)[C@H]1C(=O)N2C(C(=O)O)=C(SCCNC=N)C[C@H]12 [IMIPENEM ANHYDROUS] | 2 (≈ 6.68 µM) | 0.5 (≈ 1.67 µM) | 4 (≈ 13.4 µM) |
| CC(C)(O/N=C(\C(=O)N[C@@H]1C(=O)N2C(C(=O)[O-])=C(C[n+]3ccccc3)CS[C@H]12)c1csc(N)n1)C(=O)O [CEFTAZIDIME] | 128 (≈ 234 µM) | 128 (≈ 234 µM) | 128 (≈ 234 µM) |
| C[C@@H](O)[C@H]1C(=O)N2C(C(=O)O)=C(S[C@@H]3CN[C@H](C(=O)N(C)C)C3)[C@H](C)[C@H]12 [MEROPENEM] | 3 (≈ 7.82 µM) | 0.5 (≈ 1.3 µM) | 6 (≈ 15.6 µM) |
| CO[C@H]1/C=C/O[C@@]2(C)Oc3c(C)c(O)c4c(O)c(c(/C=N/N5CCN(C)CC5)c(O)c4c3C2=O)NC(=O)/C(C)=C\C=C\[C@H](C)[C@H](O)[C@@H](C)[C@@H](O)[C@@H](C)[C@H](OC(C)=O)[C@@H]1C [RIFAMPIN] | 8 (≈ 9.72 µM) | 128 (≈ 156 µM) | 8 (≈ 9.72 µM) |
